According to ChEMBL document CHEMBL1909615, “Design, synthesis and antibacterial activity of fluoroquinolones containing bulky arenesulfonyl fragment: 2D-QSAR and docking study” (2011):
Values after ≈ are worked out from the molar mass of the structure shown.

Key:
Assay type in all cases: functional
[1] = tested on: Bacillus subtilis; experiment: Antibacterial activity against Bacillus subtilis ATCC 10400 after 18 hrs by EUCAST broth dilution method; conditions: for MIC: Bacillus subtilis, ATCC 10400, 18 h
[2] = tested on: Staphylococcus aureus; experiment: Antibacterial activity against Staphylococcus aureus ATCC 29213 after 18 hrs by EUCAST broth dilution method; conditions: for MIC: Staphylococcus aureus, ATCC 29213, 18 h
Outline: (§1)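 Broth microdilution in Mueller-Hinton broth per CLSI. Compounds dissolved in DMSO at 5120 µg/mL, diluted tenfold in MHB to 512 µg/mL, then twofold serially across 12 wells down to 0.25 µg/mL. Strains grown in tryptone soy broth; 5 µL inoculum (10^4-10^5 CFU/mL) added per well. Incubated 35 °C, 18 h. MIC read manually as the lowest concentration preventing visible growth.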

[3] = tested on: Escherichia coli; experiment: Antibacterial activity against Escherichia coli ATCC 25922 after 18 hrs by EUCAST broth dilution method; conditions: ATCC 25922, 18 h; outline: as §1
[4] = tested on: Pseudomonas aeruginosa; experiment: Antibacterial activity against Pseudomonas aeruginosa ATCC 27853 after 18 hrs by EUCAST broth dilution method; conditions: for MIC: Pseudomonas aeruginosa, ATCC 27853, 18 h; outline: as §1

| Compound | log(1/MIC), MIC in mM [1] | MIC [1] | log(1/MIC), MIC in mM [2] | MIC [2] | MIC [3] | log(1/MIC), MIC in mM [4] | MIC [4] |
| --- | --- | --- | --- | --- | --- | --- | --- |
| CCn1cc(C(=O)O)c(=O)c2cc(F)c(N3CCN(S(=O)(=O)c4ccc5ccccc5c4)CC3)cc21 | 3.01 | 0.981 µM (≈ 0.5 µg/mL) | 2.71 | 1.96 µM (≈ 0.999 µg/mL) | 251 µM (≈ 128 µg/mL) | 0.9 | 126 µM (≈ 64.2 µg/mL) |
| O=C(O)c1cn(C2CC2)c2cc(N3CCN(S(=O)(=O)c4ccc5ccccc5c4)CC3)c(F)cc2c1=O | 2.72 | 1.92 µM (≈ 1 µg/mL) | 2.72 | 1.92 µM (≈ 1 µg/mL) | 123 µM (≈ 64.2 µg/mL) | 0.61 | 245 µM (≈ 128 µg/mL) |
| CCn1cc(C(=O)O)c(=O)c2cc(F)c(N3CCN(S(=O)(=O)c4cccc5ccccc45)CC3)cc21 | 3.01 | 0.981 µM (≈ 0.5 µg/mL) | 2.71 | 1.96 µM (≈ 0.999 µg/mL) | 251 µM (≈ 128 µg/mL) | 0.6 | 251 µM (≈ 128 µg/mL) |
| O=C(O)c1cn(C2CC2)c2cc(N3CCN(S(=O)(=O)c4cccc5ccccc45)CC3)c(F)cc2c1=O | 3.32 | 0.479 µM (≈ 0.25 µg/mL) | 2.72 | 1.92 µM (≈ 1 µg/mL) | 61.3 µM (≈ 32 µg/mL) | 0.91 | 123 µM (≈ 64.2 µg/mL) |
| CCn1cc(C(=O)O)c(=O)c2cc(F)c(N3CCN(S(=O)(=O)c4ccc(OC)cc4OC)CC3)cc21 | 3.32 | 0.481 µM (≈ 0.25 µg/mL) | 3.32 | 0.481 µM (≈ 0.25 µg/mL) | ≤ 0.481 µM | 2.14 | 3.85 µM (≈ 2 µg/mL) |
| COc1ccc(S(=O)(=O)N2CCN(c3cc4c(cc3F)c(=O)c(C(=O)O)cn4C3CC3)CC2)c(OC)c1 | 3.33 | ≤ 0.47 µM | 3.33 | ≤ 0.47 µM | ≤ 0.47 µM | 3.33 | 0.47 µM (≈ 0.25 µg/mL) |
| CCn1cc(C(=O)O)c(=O)c2cc(F)c(N3CCN(S(=O)(=O)c4ccc(OC)c(OC)c4)CC3)cc21 | 3.02 | 0.962 µM (≈ 0.5 µg/mL) | 3.02 | 0.962 µM (≈ 0.5 µg/mL) | ≤ 0.481 µM | 2.14 | 3.85 µM (≈ 2 µg/mL) |
| COc1ccc(S(=O)(=O)N2CCN(c3cc4c(cc3F)c(=O)c(C(=O)O)cn4C3CC3)CC2)cc1OC | 3.33 | 0.47 µM (≈ 0.25 µg/mL) | 3.33 | ≤ 0.47 µM | ≤ 0.47 µM | 2.42 | 3.76 µM (≈ 2 µg/mL) |
| CCn1cc(C(=O)O)c(=O)c2cc(F)c(N3CCN(S(=O)(=O)c4ccc(F)cc4F)CC3)cc21 | 2.39 | 4.04 µM (≈ 2 µg/mL) | 2.09 | 8.07 µM (≈ 4 µg/mL) | 8.07 µM (≈ 4 µg/mL) | 0.89 | 129 µM (≈ 63.9 µg/mL) |
| O=C(O)c1cn(C2CC2)c2cc(N3CCN(S(=O)(=O)c4ccc(F)cc4F)CC3)c(F)cc2c1=O | 3.31 | 0.493 µM (≈ 0.25 µg/mL) | 2.41 | 3.94 µM (≈ 2 µg/mL) | 7.88 µM (≈ 4 µg/mL) | 1.2 | 63 µM (≈ 32 µg/mL) |
| CCn1cc(C(=O)O)c(=O)c2cc(F)c(N3CCN(S(=O)(=O)c4ccc(Cl)cc4Cl)CC3)cc21 | 3.33 | 0.473 µM (≈ 0.25 µg/mL) | 3.33 | ≤ 0.473 µM | ≤ 0.473 µM | 2.86 | 1.39 µM (≈ 0.734 µg/mL) |
| O=C(O)c1cn(C2CC2)c2cc(N3CCN(S(=O)(=O)c4ccc(Cl)cc4Cl)CC3)c(F)cc2c1=O | 3.33 | ≤ 0.463 µM | 3.33 | ≤ 0.463 µM | ≤ 0.463 µM | 2.73 | 1.85 µM (≈ 1 µg/mL) |
| CCn1cc(C(=O)O)c(=O)c2cc(F)c(N3CCN(S(=O)(=O)c4ccc(Cl)c(Cl)c4)CC3)cc21 | 3.33 | ≤ 0.473 µM | 3.33 | ≤ 0.473 µM | ≤ 0.473 µM | 2.72 | 1.89 µM (≈ 0.999 µg/mL) |
| O=C(O)c1cn(C2CC2)c2cc(N3CCN(S(=O)(=O)c4ccc(Cl)c(Cl)c4)CC3)c(F)cc2c1=O | 3.33 | ≤ 0.463 µM | 3.33 | ≤ 0.463 µM | ≤ 0.463 µM | 2.73 | 1.85 µM (≈ 1 µg/mL) |
| CCn1cc(C(=O)O)c(=O)c2cc(F)c(N3CCN(S(=O)(=O)c4c(Cl)cc(Cl)cc4Cl)CC3)cc21 | 3.35 | 0.444 µM (≈ 0.25 µg/mL) | 2.75 | 1.78 µM (≈ 1 µg/mL) | ≥ 455 µM | 0.34 | ≥ 455 µM |
| O=C(O)c1cn(C2CC2)c2cc(N3CCN(S(=O)(=O)c4c(Cl)cc(Cl)cc4Cl)CC3)c(F)cc2c1=O | 3.36 | 0.435 µM (≈ 0.25 µg/mL) | 2.76 | 1.74 µM (≈ 1 µg/mL) | 111 µM (≈ 63.8 µg/mL) | 0.95 | 111 µM (≈ 63.8 µg/mL) |
| CCn1cc(C(=O)O)c(=O)c2cc(F)c(N3CCN(S(=O)(=O)c4c(C)cc(C)cc4C)CC3)cc21 | 2.09 | 7.98 µM (≈ 4 µg/mL) | 2.09 | 7.98 µM (≈ 4 µg/mL) | 32 µM (≈ 16.1 µg/mL) | 1.19 | 64 µM (≈ 32.1 µg/mL) |
| Cc1cc(C)c(S(=O)(=O)N2CCN(c3cc4c(cc3F)c(=O)c(C(=O)O)cn4C3CC3)CC2)c(C)c1 | 1.51 | 31 µM (≈ 15.9 µg/mL) | 1.21 | 62 µM (≈ 31.8 µg/mL) | 62 µM (≈ 31.8 µg/mL) | 0.9 | 125 µM (≈ 64.2 µg/mL) |
| CCn1cc(C(=O)O)c(=O)c2cc(F)c(N3CCN(S(=O)(=O)c4c(C(C)C)cc(C(C)C)cc4C(C)C)CC3)cc21 | 1.26 | 55 µM (≈ 32.2 µg/mL) | 1.26 | 55 µM (≈ 32.2 µg/mL) | 55 µM (≈ 32.2 µg/mL) | 0.96 | 109 µM (≈ 63.8 µg/mL) |
| CC(C)c1cc(C(C)C)c(S(=O)(=O)N2CCN(c3cc4c(cc3F)c(=O)c(C(=O)O)cn4C3CC3)CC2)c(C(C)C)c1 | 0.97 | 107 µM (≈ 64 µg/mL) | 0.67 | 214 µM (≈ 128 µg/mL) | 3.35 µM (≈ 2 µg/mL) | 0.37 | ≥ 428 µM |
| CCn1cc(C(=O)O)c(=O)c2cc(F)c(N3CCN(S(=O)(=O)c4c(C)c(C)c(C)c(C)c4C)CC3)cc21 | 0.62 | 242 µM (≈ 128 µg/mL) | 0.62 | 242 µM (≈ 128 µg/mL) | 242 µM (≈ 128 µg/mL) | 0.62 | 242 µM (≈ 128 µg/mL) |
| Cc1c(C)c(C)c(S(=O)(=O)N2CCN(c3cc4c(cc3F)c(=O)c(C(=O)O)cn4C3CC3)CC2)c(C)c1C | 0.63 | 236 µM (≈ 128 µg/mL) | 0.33 | ≥ 473 µM | ≥ 473 µM | 0.33 | ≥ 473 µM |
| O=C(O)c1cn(C2CC2)c2cc(N3CCNCC3)c(F)cc2c1=O [CIPROFLOXACIN] | 3.12 | ≤ 0.758 µM | 3.12 | ≤ 0.758 µM | ≤ 0.758 µM | 3.12 | 0.758 µM (≈ 0.251 µg/mL) |
